SR-BI DiI inh: inhibitors of mouse SR-BI mediated HDL lipid uptake | Q61009 | ldlA[mSR-BI] CHO cells, DiI-HDL uptake fluorescence, 3 h | inhibition, % at 12.5 µM | 320,000 tested, 0.96% active | AID 488896;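 active means mean replicate inhibition of at least 70% and a set share of replicates each scoring 70 or more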
Target sequence (Q61009 whole entry, looked up): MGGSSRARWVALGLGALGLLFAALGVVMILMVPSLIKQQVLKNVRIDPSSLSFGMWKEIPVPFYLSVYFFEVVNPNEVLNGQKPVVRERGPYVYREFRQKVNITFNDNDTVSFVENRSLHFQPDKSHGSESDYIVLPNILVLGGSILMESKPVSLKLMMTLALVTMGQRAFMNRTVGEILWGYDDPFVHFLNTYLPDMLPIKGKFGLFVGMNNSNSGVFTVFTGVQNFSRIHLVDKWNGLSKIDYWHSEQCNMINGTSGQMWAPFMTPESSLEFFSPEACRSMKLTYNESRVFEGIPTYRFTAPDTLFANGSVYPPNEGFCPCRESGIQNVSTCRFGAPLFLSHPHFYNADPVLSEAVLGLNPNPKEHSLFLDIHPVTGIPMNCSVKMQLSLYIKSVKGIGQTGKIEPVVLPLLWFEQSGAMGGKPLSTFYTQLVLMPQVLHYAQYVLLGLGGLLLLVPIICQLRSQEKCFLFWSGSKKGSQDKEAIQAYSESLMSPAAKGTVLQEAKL
SMARCA2 activ: activators of SMARCA2 function; MG213 cells, MMTV-luciferase reporter, dexamethasone, overnight; activation, % at 9.1 µM; 370,000 tested, 1% active; AID 652017; in the data active means activation above about 7.8%
Vif inh: inhibitors of HIV Vif; HEK293T cells, Vif self-association by quenched fluorescence, imaging, 24 h; inhibition, % at 7.49 µM; 340,000 tested, 0.35% active; in the data active means inhibition above about 50%, passing the limit was not always enough
H9c2 TAG inh: triacylglycerol accumulation inhibition; H9c2 cells, Nile Red lipid (TAG) fluorescence; cells loaded with 200 µM oleic acid; 230,000 tested, 0.66% active; inhibition, % at 12.5 µM;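 active means pattern-corrected inhibition of lipid staining of at least 50% with the nuclear-stain viability signal not falling by more than 50%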
SR-BI uptake up: activators of SR-BI mediated HDL lipid uptake; 320,000 tested, 0.096% active; activation, % at 12.5 µM; CHO ldlA[mSR-BI] cells, DiI-HDL uptake fluorescence, 3 h; 100 = double the neutral-control signal;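 active means mean replicate activation of at least 60% and every replicate at or above 60%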
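material = CHO ldlA[mSR-BI] cells | medium = Ham's F12 with 0.5% BSA, HEPES 25 mM, pH 7.4 | reagent = fluorescent DiI-HDL, 10 µg/mL final | compound dosing = single-point compound dose | incubation = 3 h, 37 °C | measured by = bottom-read fluorescence, 550/595 nm | measure = HDL uptake via cellular fluorescence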
Hits are given with their value; i = inactive; nt = not tested or not shown. Only some compounds are listed: those with a hit (about 2.5% of all), similar ones and a draw of the others.

SMILES	SR-BI DiI inh	SMARCA2 activ	Vif inh	H9c2 TAG inh	SR-BI uptake up
CC1(C)CC(=O)C(/C=N/n2c(C(F)(F)F)nc3ccccc3c2=O)=C(O)C1	i	i	85	nt	i
COc1ccc(OC)c(NC(=O)CCCNC(=O)Cn2cnc3sc(C)c(C)c3c2=O)c1	77	i	i	nt	i
CSc1cccc(NC(=O)CCn2c(=O)c3cccn3c3cccnc32)c1	77	i	i	nt	i
O=C1NC(Cc2cnc[nH]2)C(=O)N2CCCC12 (stereo unspecified)	nt	i	nt	nt	nt
O=C(CC(=O)Nc1ccc(Cl)cc1)N/N=C\c1cccc(F)c1	i	i	i	nt	i
Cc1ccc(Cc2c(-c3cccc(Br)c3)nc3c4ccccc4ccn23)cc1	nt	i	nt	nt	nt
COc1ccc(NC(=O)CCOc2ccc(C)cc2)c(OC)c1	i	i	i	nt	i
CC1CCN(C(=O)c2[nH]cnc2C(=O)N(C)CCO)CC1	nt	i	nt	nt	nt
CCCC(=O)Nc1sc(C)c(C)c1C(=O)Nc1cccc(C)c1	72	i	i	nt	i
COc1ccc2c(c1OC)C(=O)N(c1cccc(C)c1)C2	i	i	i	i	i
Cc1ccc(NC(=O)c2ccc(Cl)c(S(=O)(=O)NCc3ccco3)c2)c(O)c1	90	i	i	i	i
Fc1ccccc1CNc1ccc(Cl)c(Cl)c1	i	i	55	nt	i
COc1cc(N/C(=C\C(=O)c2ccccc2)c2ccccc2)ccc1Cl	nt	i	nt	nt	nt
CCOc1ccc(CCNC(=O)CCCn2c(=O)c3cccn3c3cccnc32)cc1OCC	76	i	i	nt	i
COc1ccccc1Nc1ccc(Nc2ccccc2OC)nn1	81	i	i	nt	i
COc1ccc(CN2CCOCC2)cc1OC	i	i	i	i	i
CCOC(=O)c1[nH]c2ccc(F)cc2c1NC(=O)c1cc(OC)c(OC)c(OC)c1	71	i	i	i	i
O=C(NNc1ccc([N+](=O)[O-])cc1)Nc1ccccc1	i	i	i	i	i
Cc1ccc(-n2nc(C)cc2Nc2ncc(Cl)cc2Cl)cc1	82	i	i	nt	i
C[C@H](CO)N1C[C@H](C)[C@@H](CN(C)C(=O)Cc2cccnc2)Oc2ncc(C#CCc3ccccc3)cc2C1=O	nt	i	nt	nt	nt
O=Cc1s/c(=N\S(=O)(=O)c2ccccc2)n(CCCCl)c1Cl	i	i	57	i	i
COc1c(C(=O)Nc2ccc(CN3CCOCC3)cc2)cc2ccccc2c1Br	i	i	i	i	i
C=CCN1C(=O)[C@@H](CC(=O)NCCC(C)C)[C@]2(C(=O)OC)CCCCC=C12	nt	i	nt	nt	nt
COc1cc(/C=C/C(=O)Nc2cc(C(F)(F)F)ccc2Cl)cc(OC)c1OC	78	i	nt	i	i
CCOc1cc(/C=C/c2ccc3cccc([N+](=O)[O-])c3n2)ccc1O	81	i	i	nt	i
SMILES	SR-BI DiI inh	SMARCA2 activ	Vif inh	H9c2 TAG inh	SR-BI uptake up
CC(C)CC1O[C@@H](C)[C@@H]2CN3CCc4c([nH]c5ccccc45)[C@@H]3C[C@@H]2N1C (stereo partly specified)	nt	i	nt	nt	nt
O=C(NN=Cc1ccccc1Cl)C(=O)Nc1cccc(C(F)(F)F)c1	nt	i	nt	nt	nt
Cc1cc(OCc2ccc(F)cc2)nc(-c2ccccc2O)n1	78	i	i	nt	i
CCN(CC)C(=O)COc1ccc(-c2nnc(Nc3ccc(OC)c(C(=O)NC)c3)c3ccccc23)cc1	87	i	i	i	i
COC(=O)C1=C(C)N(C)C(=NCc2ccccc2)NC1CCc1ccccc1 (stereo unspecified)	nt	i	nt	nt	nt
O=C(Nc1ccc(S(=O)(=O)Nc2ncccn2)cc1)c1ccc(Br)cc1	nt	i	nt	i	nt
Cn1c(=S)n(/N=C/c2cccs2)c2ccccc21	i	i	i	i	262
C=CCNC(=S)Nc1sc2c(c1C(=O)OCC)CC(C(C)C)OC2 (stereo unspecified)	73.6	i	i	nt	i
CCOC(=O)c1ccc(NC(=O)C2CC3CCC2C3)cc1 (stereo unspecified)	nt	7.9	i	i	nt
CCC(=O)Nc1ccc(Cl)c(NC(=S)NC(=O)c2cc3ccccc3o2)c1	i	i	i	nt	i
COc1ccc2cc(-c3cc(C(=O)OCC(=O)NC4CCS(=O)(=O)C4)c4ccccc4n3)ccc2c1 (stereo unspecified)	i	i	52	i	i
COC(=O)c1c(-c2ccc(OC)cc2)c2c(c3c4cc(OC)ccc4n(C(=O)c4ccccc4)c13)C(=O)N(C)C2	nt	i	nt	nt	nt
Cn1c(-c2ccc(F)cc2)cc2onc(-c3c(F)cccc3Cl)c2c1=O	nt	10	nt	nt	nt
COC(=O)Cc1nnn2c1[C@H](C)[C@H](C(C)(C)C)OCC2	nt	i	nt	nt	nt
C/C(CS(=O)(=O)c1ccc(Cl)c(Cl)c1)=N/NC(N)=S	81	i	i	i	i
Fc1ccccc1COc1ccc(-c2nnn(Cc3ccccc3F)n2)cc1	i	i	i	i	i
CCOC(=O)[C@@H]1CSCCS(=O)(=O)N1Cc1ccccc1	nt	i	nt	nt	nt
O=C(NNC(=O)c1ccncc1)Nc1ccc(N=Nc2ccccc2)cc1	72	i	i	i	i
COc1ccc(N=Nc2[nH]c3ccc(C)cc3c2O)cc1	i	i	i	i	i
COc1cc2sc3ccc(-c4ccc(CN5CCOCC5)cc4)cc3c(=O)c2cc1OC	71	i	i	nt	i
COc1ccc([N+](=O)[O-])cc1NC(=O)C(C)N(C)Cc1ccc(Br)cc1 (stereo unspecified)	75	i	i	nt	i
COC(=O)C1CN(Cc2ccc(F)cc2)CCS(=O)(=O)N1Cc1ccccc1 (stereo unspecified)	nt	i	nt	nt	nt
Cc1cc(=O)oc2c(C)c(OCC(=O)N3CCN(C(=O)C4COc5ccccc5O4)CC3)ccc12 (stereo unspecified)	85	i	i	nt	i
COC(=O)[C@@]12CCCCC=C1N(CCc1ccc(Cl)cc1)C(=O)[C@H]2CC(=O)NCC1CCCCC1	nt	i	nt	nt	nt
Cc1cccc(NC(=O)CNC(=O)[C@H](CCc2ccccc2)NC(=O)[C@H]2O[C@@H](n3cnc4c(N)ncnc43)[C@H](O)[C@@H]2O)c1C	nt	i	nt	nt	nt
SMILES	SR-BI DiI inh	SMARCA2 activ	Vif inh	H9c2 TAG inh	SR-BI uptake up
O=C(COc1ccc(/C=N/NS(=O)(=O)c2ccccc2)cc1)Nc1cccc(Cl)c1	75	i	i	i	i
COc1cc(C(=O)NCCc2c[nH]c3ccccc23)ccc1OCc1c(C)noc1C	83	i	i	i	i
COc1ccc(CCNC(=O)CCCn2c(=O)c3cccn3c3cccnc32)c(OC)c1	71	i	i	nt	i
COc1cc(OC)nc(C(NC(=O)C2CCN(Cc3ccc(N(C)C)cc3)CC2)c2ccc(F)cc2)n1 (stereo unspecified)	nt	i	i	i	nt
C[C@]12Cc3ccccc3C1CC1=N[C@@H](c3ccc(C(F)(F)F)cc3)O[C@@]13C[C@@H]2C(=O)N3Cc1ccncc1 (stereo partly specified)	nt	i	nt	nt	nt
Cc1ncoc1C(=O)N1CCCC(C(=O)c2ccc(Oc3ccccc3)cc2)C1 (stereo unspecified)	i	i	61	nt	i
